# Measured values taken from ChEMBL document CHEMBL5096186, “Design, Synthesis, and Biological Evaluation of Novel Pyrimido[4,5-b]indole Derivatives Against Gram-Negative Multidrug-Resistant Pathogens” (J Med Chem, 2021).
# Columns and labels:
# Staphylococcus aureus [1] = assay: Antibacterial activity against methicillin-sensitive Staphylococcus aureus strains 15 1 to 4 assessed as reduction in bacterial growth incubated for 18 to 20 hrs by CLSI based microdilution method; type: functional; details: time 18-20 hrs
# Outline: (§1)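 Broth microdilution per CLSI. Compounds dissolved in DMSO (levofloxacin and meropenem in water) as 64 μg/mL stock, then serial twofold dilutions in broth giving 64 to 0.008 μg/mL. […] Clinical isolates tested as several strains per group; racemic GP-1 served as positive control; values given as MIC ranges.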
# [2] = system: Staphylococcus epidermidis; assay: Antibacterial activity against methicillin-sensitive Staphylococcus epidermidis strains 15 1 to 4 assessed as reduction in bacterial growth incubated for 18 to 20 hrs by CLSI based microdilution method; type: functional; details: time 18-20 hrs; outline: as §1
# Escherichia coli [3] = assay: Antibacterial activity against ESBL-producing Escherichia coli ATCC 35218 strains 15 1 to 3 assessed as reduction in bacterial growth incubated for 18 to 20 hrs by CLSI based microdilution method; type: functional; details: time 18-20 hrs
# Outline: (§2)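 CLSI broth microdilution. Compounds in DMSO (levofloxacin and meropenem in water), serial twofold dilutions in broth, 64 to 0.008 μg/mL. […] Results reported as MIC ranges across strains.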
# Escherichia coli [4] = assay: Antibacterial activity against Escherichia coli ATCC 35218 strains 15 1 to 3 assessed as reduction in bacterial growth incubated for 18 to 20 hrs by CLSI based microdilution method; type: functional; details: time 18-20 hrs; outline: as §2
# Pseudomonas aeruginosa [5] = assay: Antibacterial activity against multidrug resistant Pseudomonas aeruginosa strains 15 1 to 3 assessed as reduction in bacterial growth incubated for 18 to 20 hrs by CLSI based microdilution method; type: functional; details: time 18-20 hrs; outline: as §1
# [6] = molecular target: hERG (KCNH2) potassium channel (Homo sapiens, UniProt Q12809); assay: Inhibition of hERG potassium channel assessed as maximum inhibition rate at 40 uM at -80 mV holding potential incubated for 120 seconds by whole cell-automated voltage clamp analysis assay relative to control; type: toxicity; details: time 120 sec
# Outline: (§3)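 Automated whole-cell patch clamp, holding potential −80 mV. Voltage protocol applied every 20 s. Baseline set with external solution containing 0.1% DMSO and stabilised 3 min. Compound applied until steady state, at least 3 min, then washout. Maximum tested concentration 40 μM, or 3 μM for cisapride as positive control.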
# [7] = molecular target: Voltage-gated inwardly rectifying potassium channel KCNH2 (Homo sapiens, UniProt Q12809); assay: Inhibition of hERG potassium channel assessed as […] at -80 mV holding potential incubated for 120 seconds by whole cell-automated voltage clamp analysis assay; type: toxicity; outline: as §3
# Escherichia coli [8] = assay: Antibacterial activity against ESBL-producing multidrug resistant Escherichia coli assessed as reduction in bacterial growth incubated for 18 to 20 hrs by CLSI based microdilution method; type: functional; details: time 18-20 hrs; outline: as §1
# Escherichia coli [9] = assay: Antibacterial activity against multidrug resistant wild type Escherichia coli ATCC BAA-2340 assessed as reduction in bacterial growth incubated for 18 to 20 hrs by CLSI based microdilution method; type: functional; details: time 18-20 hrs; outline: as §1
# Escherichia coli [10] = assay: Antibacterial activity against multidrug resistant wild type Escherichia coli NCTC 13353 assessed as reduction in bacterial growth incubated for 18 to 20 hrs by CLSI based microdilution method; type: functional; details: time 18-20 hrs; outline: as §1
# Klebsiella pneumoniae [11] = assay: Antibacterial activity against KPC2-producing multidrug resistant Klebsiella pneumoniae assessed as reduction in bacterial growth incubated for 18 to 20 hrs by CLSI based microdilution method; type: functional; details: time 18-20 hrs; outline: as §1
# Klebsiella pneumoniae [12] = assay: Antibacterial activity agains wild type Klebsiella pneumoniae ATCC BAA-1705 assessed as reduction in bacterial growth incubated for 18 to 20 hrs by CLSI based microdilution method; type: functional; details: time 18-20 hrs; outline: as §2
# Klebsiella pneumoniae [13] = assay: Antibacterial activity agains wild type Klebsiella pneumoniae ATCC BAA-2470 assessed as reduction in bacterial growth incubated for 18 to 20 hrs by CLSI based microdilution method; type: functional; details: time 18-20 hrs; outline: as §1
# Acinetobacter baumannii [14] = assay: Antibacterial activity agains OXA23-producing multidrug resistant Acinetobacter baumannii assessed as reduction in bacterial growth incubated for 18 to 20 hrs by CLSI based microdilution method; type: functional; details: time 18-20 hrs; outline: as §1
# Acinetobacter baumannii [15] = assay: Antibacterial activity against wild type Acinetobacter baumannii NCTC 13304 assessed as reduction in bacterial growth incubated for 18 to 20 hrs by CLSI based microdilution method; type: functional; details: time 18-20 hrs; outline: as §1
# Pseudomonas aeruginosa [16] = assay: Antibacterial activity against IMP4-producing multidrug resistant Pseudomonas aeruginosa assessed as reduction in bacterial growth incubated for 18 to 20 hrs by CLSI based microdilution method; type: functional; details: time 18-20 hrs; outline: as §1
# Pseudomonas aeruginosa [17] = assay: Antibacterial activity against wild type Pseudomonas aeruginosa ATCC 27853 assessed as reduction in bacterial growth incubated for 18 to 20 hrs by CLSI based microdilution method; type: functional; details: time 18-20 hrs; outline: as §2
# [18] = Metabolic stability in rat liver microsome assessed as elimination half life at 0.1 uM in presence of NADPH incubated upto 60 mins by LC-MS/MS analysis; type: ADME; details: liver microsomes, read-out: beta t1/2
# Outline: (§4)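 Compound at 0.1 μM final, in 0.01% DMSO with 0.005% BSA. Incubated with rat or human liver microsomes at 0.33 mg/mL in 0.1 M Tris-HCl, pH 7.4, with 5 mM MgCl₂ and 1 mM NADPH, at 37 °C. Samples at 0, 7, 17, 30 and 60 min quenched with cold methanol and analysed by LC-MS/MS. Half-life, Cl_int and MF% derived as previously described.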
# [19] = Metabolic stability in human liver microsome assessed as elimination half life at 0.1 uM in presence of NADPH incubated upto 60 mins by LC-MS/MS analysis; type: ADME; details: liver microsomes, read-out: beta t1/2; outline: as §4
# [20] = Metabolic stability in rat liver microsome assessed as intrinsic clearance at 0.1 uM in presence of NADPH incubated upto 60 mins by LC-MS/MS analysis; type: ADME; details: microsomes, 1 h; outline: as §4
# [21] = Metabolic stability in human liver microsome assessed as intrinsic clearance at 0.1 uM in presence of NADPH incubated upto 60 mins by LC-MS/MS analysis; type: ADME; details: microsomes, 1 h; outline: as §4
# [22] = Metabolic stability in rat liver microsome assessed as metabolic bioavailability at 0.1 uM in presence of NADPH incubated upto 60 mins by LC-MS/MS analysis; type: ADME; details: liver microsomes; outline: as §4
# [23] = Metabolic stability in human liver microsome assessed as metabolic bioavailability at 0.1 uM in presence of NADPH incubated upto 60 mins by LC-MS/MS analysis; type: ADME; details: liver microsomes; outline: as §4
# Staphylococcus aureus [24] = assay: Antibacterial activity against methicillin-resistant Staphylococcus aureus strains 15 1 to 4 assessed as reduction in bacterial growth incubated for 18 to 20 hrs by CLSI based microdilution method; type: functional; details: time 18-20 hrs; outline: as §1
# [25] = system: Staphylococcus epidermidis; assay: Antibacterial activity against methicillin-resistant Staphylococcus epidermidis strains 15 1 to 4 assessed as reduction in bacterial growth incubated for 18 to 20 hrs by CLSI based microdilution method; type: functional; details: time 18-20 hrs; outline: as §1
# Chain of Voltage-gated inwardly rectifying potassium channel KCNH2 (Q12809 whole entry): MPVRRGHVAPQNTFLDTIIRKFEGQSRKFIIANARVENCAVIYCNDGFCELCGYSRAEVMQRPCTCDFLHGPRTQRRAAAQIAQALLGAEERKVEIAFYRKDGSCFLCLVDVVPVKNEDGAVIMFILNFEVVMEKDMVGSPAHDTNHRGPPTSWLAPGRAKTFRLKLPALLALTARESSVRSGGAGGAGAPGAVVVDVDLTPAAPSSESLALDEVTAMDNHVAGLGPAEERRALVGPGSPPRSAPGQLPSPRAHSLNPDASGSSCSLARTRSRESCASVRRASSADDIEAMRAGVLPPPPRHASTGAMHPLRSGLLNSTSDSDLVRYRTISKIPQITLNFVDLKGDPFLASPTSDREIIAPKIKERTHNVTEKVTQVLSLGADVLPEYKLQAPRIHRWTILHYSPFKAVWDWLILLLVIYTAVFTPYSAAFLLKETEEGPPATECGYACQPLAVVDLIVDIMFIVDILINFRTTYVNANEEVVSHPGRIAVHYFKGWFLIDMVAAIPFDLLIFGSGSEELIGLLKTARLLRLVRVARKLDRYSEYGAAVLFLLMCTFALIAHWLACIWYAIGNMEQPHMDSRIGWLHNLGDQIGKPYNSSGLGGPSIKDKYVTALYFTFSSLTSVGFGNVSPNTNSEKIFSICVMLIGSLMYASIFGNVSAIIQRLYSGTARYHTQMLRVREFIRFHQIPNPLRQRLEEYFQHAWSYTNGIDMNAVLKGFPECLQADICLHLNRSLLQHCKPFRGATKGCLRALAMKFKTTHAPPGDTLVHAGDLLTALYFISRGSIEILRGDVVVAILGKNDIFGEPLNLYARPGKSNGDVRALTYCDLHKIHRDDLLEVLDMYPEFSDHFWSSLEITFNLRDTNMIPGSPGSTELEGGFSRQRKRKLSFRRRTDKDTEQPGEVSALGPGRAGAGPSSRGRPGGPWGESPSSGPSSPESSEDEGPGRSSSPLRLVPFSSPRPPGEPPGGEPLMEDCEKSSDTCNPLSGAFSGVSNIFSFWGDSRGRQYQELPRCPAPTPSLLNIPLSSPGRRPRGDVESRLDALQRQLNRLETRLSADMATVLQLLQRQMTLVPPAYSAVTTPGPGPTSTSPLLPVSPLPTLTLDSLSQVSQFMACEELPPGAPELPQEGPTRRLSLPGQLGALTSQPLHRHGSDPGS
# Chain of hERG (KCNH2) potassium channel (Q12809 whole entry): as above
SMILES,MIC (Staphylococcus aureus [1]) [µg/mL],MIC [2] [µg/mL],MIC (Escherichia coli [3]) [µg/mL],MIC (Escherichia coli [4]) [µg/mL],MIC (Pseudomonas aeruginosa [5]) [µg/mL],MIC (Escherichia coli [8]) [µg/mL],MIC (Escherichia coli [9]) [µg/mL],MIC (Escherichia coli [10]) [µg/mL],MIC (Klebsiella pneumoniae [11]) [µg/mL],MIC (Klebsiella pneumoniae [12]) [µg/mL],MIC (Klebsiella pneumoniae [13]) [µg/mL],MIC (Acinetobacter baumannii [14]) [µg/mL],MIC (Acinetobacter baumannii [15]) [µg/mL],MIC (Pseudomonas aeruginosa [16]) [µg/mL],MIC (Pseudomonas aeruginosa [17]) [µg/mL],half-life at 0.1 µM [18] [min],half-life at 0.1 µM [19] [min],CLH [20] [mL/min/g],CLH [21] [mL/min/g],"Fh at 1 h, 0.1 µM [22] [%]",other results
CNc1cc(F)cc2c1[nH]c1nc(Oc3cnc(C)nc3)nc(N3CC(=C(CN)C(C)C)C3)c12,< 0.008,< 0.008,0.125,0.03,1,1,0.5,0.5,2,4,2,0.5,0.5,4,2,17.8,38,118.3,55.2,27.3,"inhibition at 2 min, 40 µM [6]: 26.5%; IC50 [7]: > 40 µM; Fh at 1 h, 0.1 µM [23]: 26.2%"
CCC(CN)=C1CN(c2nc(Sc3ccc(Br)cn3)nc3[nH]c4c(NC)cc(F)cc4c23)C1,1,0.25,> 2,> 1,> 16,,,,,,,,,,,,,,,,MIC (Staphylococcus aureus [24]): 0.5 µg/mL; MIC [25]: 0.25 µg/mL
[2H]C([2H])([2H])Nc1cc(F)cc2c1[nH]c1nc(Oc3cnc(C)nc3)nc(N3CC(=C(CC)CN)C3)c12,,,,,,0.5,0.25,0.125,1,4,2,0.25,0.25,4,2,32.9,105,63.9,20,41,"Fh at 1 h, 0.1 µM [23]: 49.6%"
CCC(CN)=C1CN(c2nc(Oc3cnc(CO)nc3)nc3[nH]c4c(NC)cc(F)cc4c23)C1,< 0.008,< 0.008,0.5,0.25,> 4,1,1,0.5,4,8,2,1,1,> 8,4,11.9,57.8,176.4,36.3,20.1,"inhibition at 2 min, 40 µM [6]: 30.9%; IC50 [7]: > 40 µM; Fh at 1 h, 0.1 µM [23]: 35%"
CNc1cc(F)cc2c1[nH]c1nc(Oc3cnc(C)nc3)nc(N3CCC(=C(C)CN)CC3)c12,0.125,0.03,2,0.25,> 8,,,,,,,,,,,,,,,,MIC (Staphylococcus aureus [24]): 0.125 µg/mL; MIC [25]: < 0.008 µg/mL
CCC(CN)=C1CN(c2nc(N)nc3[nH]c4c(NC)cc(F)cc4c23)C1,> 4,2,4,2,≥ 16,,,,,,,,,,,,,,,,MIC (Staphylococcus aureus [24]): 4 µg/mL; MIC [25]: 4 µg/mL
